SENP7 inh – inhibitors of human SENP7 protease. Q9BQF6. recombinant SENP7, Z-RLRGG-aminoluciferin luminescence, 40 min. inhibition, % at 5 µM. 330,000 tested, 1.5% active. AID 434973;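 active = inhibition above about 50% at the single test dose, limit read from the data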;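 also: plate controls were DMSO with enzyme for no effect and no enzyme buffer wells for full effect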
SENP8 block-1 – blocks human SENP8 cleavage of Nedd8 substrate. inhibition, % at 20 µM. AID 602440. recombinant SENP8, Nedd8 substrate fluorescence. Q96LD8. 360,000 tested, 0.64% active; in the data active = inhibition mostly above about 40%, no sharp cut-off; inactive = mostly below about 27%
Target sequence (Q96LD8 whole entry, looked up): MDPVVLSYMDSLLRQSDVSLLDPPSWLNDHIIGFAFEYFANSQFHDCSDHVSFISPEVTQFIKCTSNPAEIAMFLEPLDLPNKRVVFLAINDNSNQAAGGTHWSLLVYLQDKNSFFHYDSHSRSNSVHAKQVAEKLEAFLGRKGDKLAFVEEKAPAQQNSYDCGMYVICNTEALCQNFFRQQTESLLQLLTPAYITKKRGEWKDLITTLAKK
SENP6 inh – blocks the human protease SENP6 | Recombinant SENP6 catalytic domain, aminoluciferin luminescence | Q9GZR1 | inhibition, % at 10 µM | 330,000 tested, 1.8% active | AID 2599;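 active = inhibition above about 50% at the single tested dose, limit read from the data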;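 also: plate controls were DMSO wells with enzyme for no effect and DMSO wells lacking enzyme for full effect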
UBC13 polyUb – inhibitors of human UBC13 polyubiquitin chain formation; TR-FRET; 330,000 tested, 0.47% active; AID 485273; inhibition, % at 20 µM; in the data active = inhibition above about 45%, passing the limit was not always enough
Target sequence (P61088 whole entry, looked up): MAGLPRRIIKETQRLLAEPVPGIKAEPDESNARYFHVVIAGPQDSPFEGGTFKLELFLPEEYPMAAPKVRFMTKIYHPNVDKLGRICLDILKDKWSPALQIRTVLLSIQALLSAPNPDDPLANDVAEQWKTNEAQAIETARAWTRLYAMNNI
Apaf1 inhib – blocks human Apaf-1 apoptosome activity; inhibition, % at 20 µM; 330,000 tested, 0.71% active; reconstituted apoptosome caspase-3 activity, DEVD-Rh110 fluorescence; O14727; active = inhibition of at least 40% at 20 µM;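 also: plate controls were DMSO wells for no effect and DEVD-CHO caspase inhibitor wells for full effect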
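Material: biochemical Apaf-1 apoptosome reconstitution. Medium: Hepes buffer, pH 7.5. Also added: cytochrome c activation, bis-DEVD rhodamine 110 substrate. Timing: 30 min compound preincubation, 50 min activation, room temperature. Measured by: rhodamine 110 fluorescence at Ex 480/Em 540 nm.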
SENP8 block-2 – inhibitors of human SENP8 protease; Q96LD8; purified SENP8, Z-RLRGG-aminoluciferin cleavage, luminescence; inhibition, % at 10 µM; 330,000 tested, 1.2% active; AID 2540; in the data active = inhibition above about 50%
SENP8 conf – SENP8 (human) inhibition, single concentration confirmation | 1,400 tested, 15% active | inhibition, % at 25 µM | AID 624319 | purified SENP8, Nedd8-AMC/pro-Nedd8 cleavage fluorescence, 30 min | shares compounds with SENP8 block-1; in the data active = inhibition mostly above about 39%, no sharp cut-off; inactive = mostly below about 34%
Starred values were filed as active, the others as inactive; i = inactive; / = no result shown. In the library only some 3% were active in any assay of this set; here they are far more common.

SMILES	SENP7 inh	SENP8 block-1	SENP6 inh	UBC13 polyUb	Apaf1 inhib	SENP8 block-2	SENP8 conf
COc1ccc([C@H]2CC(=O)C[C@@H](CCn3cc(-c4nccn4C)nn3)O2)cc1	/	6	/	/	/	/	/
C=CCC[C@H](CCCCC)OC(=O)/C=C/[C@@H](O)[C@H](O)C[C@H](O)CC=C	/	15	/	/	/	/	/
Cc1onc(-c2c(F)cccc2Cl)c1C(=O)Oc1ccccc1	/	10	/	/	/	/	/
Cc1cc(C)c(C)c(OCC(=O)O/N=C(\N)c2ccccn2)c1	4	8	-8	-2	4	0	/
CCCC(=O)N1CCN(c2ccc(NC(=O)c3ccc([N+](=O)[O-])o3)cc2)CC1	/	54*	/	/	/	/	46
Cn1c(=O)n(Cc2ccccc2)c(=O)c2c1nc1n2CCCN1C1CCCCC1	-4	45*	-14	5	7	2	10
CC(=O)c1cccc(NS(=O)(=O)N2CCCCC2)c1	-1	41*	15	-2	-2	-3	4
CS(=O)(=O)N1CCN(c2ccc([N+](=O)[O-])c(NCc3ccccc3)c2)CC1	-13	45*	-4	-27	12	-9	23
Cc1cc(C)c(C)c(S(=O)(=O)NCc2ccc(C(=O)N3CCCCC3)cc2)c1C	-5	42*	-6	5	7	1	8
O=C1CC(N(O)c2ccccc2)C(=O)N1c1cc(Cl)cc(Cl)c1 (centres undefined)	-1	44*	-6	-13	20	-11	17
CC1=C(/C=N/Nc2ccc([N+](=O)[O-])cc2[N+](=O)[O-])C(C)(C)CCC1	7	46*	-6	-40	2	-3	2
O=C(CN1C(=O)NC2(CCCCCCC2)C1=O)N1CCc2ccccc2C1	-3	14	-8	-4	6	1	/
Cc1[nH]n(-c2ccc(Cl)cc2)c(=O)c1C=Nc1ccc(S(=O)(=O)N2CCOCC2)cc1	13	47*	9	-14	-1	-6	17
Cc1ccc(-n2cnc(N)c2C(=O)c2cccc([N+](=O)[O-])c2)cc1	2	55*	-4	-2	-7	4	12
CSc1ccc(OC2(C)CCN(Cc3ccc(OC(F)(F)F)cc3)C2)cc1 (centres undefined)	/	25	/	/	/	/	/
O=C(NN=Cc1ccc(N2CCOCC2)s1)c1ccc([N+](=O)[O-])cc1	-5	43*	-2	-126	3	-2	31
N#Cc1c(N)nc2c(c1N)CC(=O)N2c1ccccc1-c1ccccc1	7	10	8	-2	0	-4	/
COC(=O)N/N=C1/C/C(=N\NC(=O)OC)c2ccccc21	15	81*	16	2	18	18	96*
COc1cc(C#N)c(NC(=S)N2CCN(C(=O)c3ccco3)CC2)cc1OC	/	-12	/	/	/	/	/
O=C(CNC(=O)c1ccccc1F)N/N=C/c1cccs1	-5	42*	-28	-5	13	-11	11
Cc1cc(S(=O)(=O)c2ccc(Cl)cc2)nc(S(=O)(=O)c2ccc(Cl)cc2)c1C#N	/	-395	/	/	/	/	/
CNC(=O)c1c(NC(=O)c2cccc(C)c2)sc2c1CCC2	-8	-228	-18	-3	15	-5	/
CC(C)CC1C(=O)N(Cc2cn(Cc3ccco3)nn2)CCS(=O)(=O)N1Cc1ccc(-c2ccccc2)cc1 (centres undefined)	/	3	/	/	/	/	/
O=C(CSc1nc2cc(Cl)ccc2s1)NCc1ccc2c(c1)OCO2	13	44*	-2	0	6	2	32
CC1CCc2nc(NC(=O)Nc3ccc4c(c3)OCO4)sc2C1 (centres undefined)	2	42*	-8	2	24	2	9
CSc1ccc(C(O)c2ncc(-c3ccccc3F)[nH]2)cc1 (centres undefined)	/	14	/	/	/	/	/
CCCc1nc(SCC(=O)c2ccc3c(c2)NC(=O)CO3)[nH]c(=O)c1CC	/	5	/	/	/	/	/

Source: PubChem
